From ChEMBL document CHEMBL1141628 (J Med Chem, 2008) come the findings set out here.

One may read the Cmax as the highest concentration seen after dosing. The AUC(0-t) is the area under the concentration-time curve up to a stated or last time point. Higher therefore signals high exposure. One may read the solubility as the dissolved amount per volume that the medium holds. Low values mean little dissolved substance, high ones much dissolved substance. One may read the IC50 as the concentration needed to halve the response being measured. Read a high IC50 as weaker potency.

SMILES strings stand for the structures. Converted amounts (≈) assume the structure as drawn.

Series [1] is described as follows: Cmax in mouse at 50 mg/kg, po. The note with it: in vivo. More on the design: dose 50 mg/kg, route oral. In kind it is ADME, organism-based. In outline: (§1)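 Oral dosing to female mice, three per dose group, at 50 and 200 mg/kg in PEG400/water (70:30). Plasma levels of the parent drug were measured at 0.5, 1 and 4 h.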
Series [2] in a line: Cmax in mouse at 200 mg/kg, po. In kind it is ADME, organism-based. The note with it: in vivo. More on the design: dose 200 mg/kg, route oral. In outline:
as §1

The nature of series [3]: AUC (0 to 4 hrs) in mouse at 50 mg/kg, po. In kind it is ADME, organism-based. Also on record: time < 4 hr, dose 50 mg/kg, route oral. The note with it: plasma. In outline:
as §1

Series [4] can be described thus: AUC (0 to 4 hrs) in mouse at 200 mg/kg, po. In kind it is ADME, organism-based. The note with it: plasma. More on the design: time < 4 hr, dose 200 mg/kg, route oral. In outline:
as §1

The test system of series [5] is Mus musculus. The series is described as follows: Ratio of AUC (0 to 4 hrs) in mouse plasma at 200 mg/kg, po to AUC (0 to 4 hrs) in mouse plasma at 50 mg/kg, po. In kind it is ADME, organism-based. Conditions: in vivo. In outline:
as §1

A short description of series [6]: Aqueous solubility at pH 6.5. In kind it is physicochemical.
Series [7] addresses T1, Cytochrome P450 1A2 (Homo sapiens, UniProt P05177).
T1 sequence (P05177 whole entry): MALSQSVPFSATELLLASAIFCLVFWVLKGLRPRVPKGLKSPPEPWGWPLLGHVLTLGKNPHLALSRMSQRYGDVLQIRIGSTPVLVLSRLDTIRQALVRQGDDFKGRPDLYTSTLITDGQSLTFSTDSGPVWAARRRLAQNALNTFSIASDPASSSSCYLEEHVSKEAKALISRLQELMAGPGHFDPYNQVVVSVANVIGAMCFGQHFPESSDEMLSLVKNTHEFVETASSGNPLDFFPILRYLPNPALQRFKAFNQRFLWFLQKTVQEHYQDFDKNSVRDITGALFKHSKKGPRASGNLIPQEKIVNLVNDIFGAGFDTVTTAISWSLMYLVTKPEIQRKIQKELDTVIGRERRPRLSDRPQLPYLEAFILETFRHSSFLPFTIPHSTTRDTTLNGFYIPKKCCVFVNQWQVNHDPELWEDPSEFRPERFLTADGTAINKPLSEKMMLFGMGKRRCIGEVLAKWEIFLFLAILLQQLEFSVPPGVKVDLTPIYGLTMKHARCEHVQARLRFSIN
The experiment in a line: Inhibition of human CYP1A2. In kind it is ADME.

Series [8] has as its target Cytochrome P450 2C9 (Homo sapiens, UniProt P11712). The series is described as follows: Inhibition of human CYP2C9. In kind it is ADME.
Series [9] deals with Cytochrome P450 2C19 (Homo sapiens, UniProt P33261). The series is described as follows: Inhibition of human CYP2C19. In kind it is ADME.
Series [10] deals with Cytochrome P450 2D6 (Homo sapiens, UniProt P10635). The experiment in a line: Inhibition of human CYP2D6. In kind it is ADME.
In series [11] the target is T2, Cytochrome P450 3A4 (Homo sapiens, UniProt P08684). The experiment in a line: Inhibition of human CYP3A4 using 7-benzyl-trifluoromethyl coumarin. In kind it is ADME.
In series [12] the target is T2, Cytochrome P450 3A4. The series is described as follows: Inhibition of human CYP3A4 using 7-benzyloxyresorufin. In kind it is ADME.
The nature of series [13]: Aqueous solubility at pH 5.8. In kind it is physicochemical.
Series [14] relates to L2987. The series is described as follows: Antitumor activity against human L2987 cells xenografted po dosed athymic mouse after 14 days. In kind it is functional, organism-based. In a few lines:
(§2)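 L2987 non-small cell lung tumors were grown as xenografts in athymic mice. Once tumors were established at 80–100 mm³, animals were dosed orally once daily for 14 consecutive days. Tumor growth was followed through dosing, and activity was expressed as percent tumor growth inhibition (%TGI).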

Series [15] has as its system L2987. The experiment in a line: Antitumor activity against human L2987 cells xenografted athymic mouse at 80 mg/kg/day, po after 14 days. The note with it: L2987, 336 h, read-out: TGI. In kind it is functional. In outline: as §2
Series [16] deals with L2987. The experiment in a line: Antitumor activity against human L2987 cells xenografted athymic mouse at 107 mg/kg/day, po after 14 days. In kind it is functional. Conditions: L2987, 336 h, read-out: TGI. In outline:
as §2
(Xenograft models place foreign cells or tissue in a host animal.)

Cytochrome P450 2D6, sequence (P10635 whole entry): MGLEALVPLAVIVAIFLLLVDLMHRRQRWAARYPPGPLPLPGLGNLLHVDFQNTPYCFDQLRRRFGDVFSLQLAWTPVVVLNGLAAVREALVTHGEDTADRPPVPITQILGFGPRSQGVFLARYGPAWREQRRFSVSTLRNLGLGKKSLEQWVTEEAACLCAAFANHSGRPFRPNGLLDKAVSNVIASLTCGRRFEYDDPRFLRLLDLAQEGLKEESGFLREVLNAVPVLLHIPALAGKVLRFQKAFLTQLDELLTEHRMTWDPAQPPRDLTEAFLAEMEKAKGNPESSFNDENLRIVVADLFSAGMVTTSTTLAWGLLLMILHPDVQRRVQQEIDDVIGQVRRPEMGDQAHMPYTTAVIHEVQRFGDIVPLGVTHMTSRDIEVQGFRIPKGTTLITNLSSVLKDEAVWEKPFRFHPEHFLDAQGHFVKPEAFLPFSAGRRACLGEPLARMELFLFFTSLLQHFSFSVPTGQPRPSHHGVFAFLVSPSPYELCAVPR
T2 sequence (P08684 whole entry): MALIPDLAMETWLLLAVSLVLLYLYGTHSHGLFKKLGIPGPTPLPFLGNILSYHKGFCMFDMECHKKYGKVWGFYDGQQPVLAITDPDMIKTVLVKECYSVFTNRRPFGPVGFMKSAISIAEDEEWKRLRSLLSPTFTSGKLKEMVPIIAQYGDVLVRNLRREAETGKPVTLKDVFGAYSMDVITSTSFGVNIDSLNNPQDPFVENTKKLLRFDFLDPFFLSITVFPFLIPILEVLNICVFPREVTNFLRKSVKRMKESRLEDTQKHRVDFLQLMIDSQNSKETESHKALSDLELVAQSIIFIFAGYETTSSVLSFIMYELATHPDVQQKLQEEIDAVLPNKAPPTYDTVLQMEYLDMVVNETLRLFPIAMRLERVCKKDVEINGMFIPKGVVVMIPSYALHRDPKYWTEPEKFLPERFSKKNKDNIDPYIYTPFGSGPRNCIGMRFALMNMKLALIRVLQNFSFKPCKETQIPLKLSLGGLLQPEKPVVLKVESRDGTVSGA
Cytochrome P450 2C9, sequence (P11712 whole entry): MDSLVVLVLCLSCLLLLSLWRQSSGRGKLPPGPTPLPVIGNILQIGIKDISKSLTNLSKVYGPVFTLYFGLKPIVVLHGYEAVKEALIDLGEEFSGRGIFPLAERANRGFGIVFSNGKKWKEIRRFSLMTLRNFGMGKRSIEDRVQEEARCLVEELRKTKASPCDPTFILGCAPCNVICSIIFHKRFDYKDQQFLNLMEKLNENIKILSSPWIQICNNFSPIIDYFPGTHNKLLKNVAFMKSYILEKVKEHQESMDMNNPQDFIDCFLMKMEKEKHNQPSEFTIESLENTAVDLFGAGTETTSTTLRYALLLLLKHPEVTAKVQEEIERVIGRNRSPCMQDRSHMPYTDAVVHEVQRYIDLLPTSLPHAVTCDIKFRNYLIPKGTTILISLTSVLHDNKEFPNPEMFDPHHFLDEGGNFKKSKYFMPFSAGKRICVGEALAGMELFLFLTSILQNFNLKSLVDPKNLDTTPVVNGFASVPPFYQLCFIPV
Cytochrome P450 2C19, sequence (P33261 whole entry): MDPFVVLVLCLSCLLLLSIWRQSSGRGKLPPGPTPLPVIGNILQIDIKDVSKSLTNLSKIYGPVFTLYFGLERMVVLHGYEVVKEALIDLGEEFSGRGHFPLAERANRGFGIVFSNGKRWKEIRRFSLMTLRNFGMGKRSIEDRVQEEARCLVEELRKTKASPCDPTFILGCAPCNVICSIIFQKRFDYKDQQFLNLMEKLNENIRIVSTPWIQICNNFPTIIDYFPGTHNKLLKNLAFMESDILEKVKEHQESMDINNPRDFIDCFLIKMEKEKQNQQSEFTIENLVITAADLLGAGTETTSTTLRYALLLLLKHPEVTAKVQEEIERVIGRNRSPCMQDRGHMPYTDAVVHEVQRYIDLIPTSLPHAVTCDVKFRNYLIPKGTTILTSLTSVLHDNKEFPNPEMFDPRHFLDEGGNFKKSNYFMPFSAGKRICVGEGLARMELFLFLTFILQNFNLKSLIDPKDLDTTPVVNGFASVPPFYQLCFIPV

`Cc1cc2c(F)c(Oc3ncnn4cc(OC[C@@H](C)OC(=O)C(C)(C)N)c(C)c34)ccc2[nH]1`: the Cmax came to 15 µM in series [1] and 66 µM in series [2]. For the same molecule, the exposure AUC(0-t) at 4 h worked out at 46 µM·h in [3] and 213 µM·h in series [4]. Further, in [5], the Ratio came out at 4.6.
Regarding `Cc1cc2c(F)c(Oc3ncnn4cc(OC[C@@H](C)O)c(C)c34)ccc2[nH]1` [BRIVANIB], the solubility in series [6] was below 0.001 mg/mL. For the same molecule, the Cmax was 12 µM in series [1] and 14 µM in series [2]. In addition, the AUC(0-t) at 4 h in series [3] was determined as 45 µM·h; in series [4] it was 52 µM·h. Besides, the IC50 in series [7], in series [8], in [9] and in series [10] was above 40000 nM throughout.
Regarding `Cc1cc2c(F)c(Oc3ncnn4cc(OC[C@@H](C)OC(=O)C(N)CC(C)C)c(C)c34)ccc2[nH]1` (single isomer, unassigned), the IC50 in [11] stood at 95 nM; in series [12] it was 370 nM; in [7] it was 34000 nM; in [8] it was 2700 nM; in series [9] it was 1800 nM; in [10], 24000 nM. Besides, the Cmax in [1] was 31 µM; in [2], 152 µM. Also, the exposure AUC(0-t) at 4 h turned out to be 113 µM·h in [3] and 451 µM·h in [4]. For the same molecule, in [5], the Ratio turned out to be 4.
Consider `Cc1cc2c(F)c(Oc3ncnn4cc(OC[C@@H](C)OC(=O)CN)c(C)c34)ccc2[nH]1`, for which the IC50 in series [11] was determined as 160 nM; in series [12] it was 310 nM; in series [7], 3700 nM; in series [8], 63 nM; in series [9], 160 nM; in [10], 12000 nM. Also, the figures for the highest concentration (Cmax) in series [1] and in series [2] were 21 µM and 126 µM, respectively. Besides, the AUC(0-t) at 4 h in series [3] was found to be 69 µM·h; in [4], 303 µM·h. The Ratio in series [5] is 4.4.
Take `Cc1cc2c(F)c(Oc3ncnn4cc(OC[C@@H](C)OC(=O)C(C)N)c(C)c34)ccc2[nH]1` (single isomer, unassigned; 8): the maximum concentration (Cmax) in series [1] was 21 µM; in [2], 78 µM. In addition, the AUC(0-t) at 4 h in series [3] was found to be 69 µM·h; in [4], 276 µM·h. Further, the IC50 in series [7] is above 40000 nM; in [8], 9700 nM; in series [9], 2100 nM; in [10] it was 24000 nM. The molecule further showed a solubility in series [13] of 73 mg/mL (≈ 165 mM). The Activity entry in series [14] is “Dose-dependent effect”. Moreover, the inhibition in vivo at 80 mg/kg/day in series [15] worked out at 85%. Moreover, the inhibition in vivo at 107 mg/kg/day in series [16] was 97%.
